According to PMC2808857 (Journal of clinical pharmacology, 2009):
Like-named read-outs stand apart in the source and are kept apart here.

Columns and labels:
[1] = test system: patients with advanced refractory solid tumors; experiment: Toxicity assessment; type: in vivo, human
[2] = Population pharmacokinetic analysis
[3] = type: in vivo, human; conditions: for AUC / Cmax / T1/2 / Tmax / Urine excretion, %dose: mean (range); for Urine excretion, %dose: urine 0-24 hr
In short: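 Patients with refractory solid tumors took the capsule with water after overnight fasting. Plasma was drawn predose and at 0.5, 1, 2, 4, 6, 9, 12, 24, 32 and 48 h, then stored at −70°C. Drug was extracted into ethyl acetate and quantified by LC–ESI single-quadrupole MS (LLOQ 5 ng/ml). Parameters were noncompartmental per patient, with Cmax and Tmax as observed. Renal clearance = Ae,0–24/AUC0–24.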

[4] = test system: patients with refractory metastatic solid tumors; experiment: Response to therapy; type: in vivo, human
In short: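 Patients with refractory metastatic solid tumors received oral test compound once daily (5–40 mg/day dose escalation), taken with water after overnight fasting. Dosing was initially continuous over 28-day cycles, then amended to 21 days on and 7 days off. Treatment continued until progression or toxicity. Measurable disease was assessed by RECIST, with radiographic studies at end of cycle 3 and every other cycle thereafter.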

[5] = cited from earlier work
[6] = 5 mg single oral dose, cycle 1 day 1, n=2
[7] = 10 mg single oral dose, cycle 1 day 1, n=6
[8] = 15 mg single oral dose, cycle 1 day 1, n=3
[9] = 20 mg single oral dose, cycle 1 day 1, n=9
[10] = 25 mg single oral dose, cycle 1 day 1, n=6
[11] = 30 mg single oral dose, cycle 1 day 1, n=8
[12] = 35 mg single oral dose, cycle 1 day 1, n=6
[13] = 40 mg single oral dose, cycle 1 day 1, n=3

(α -(3-aminophthalimido) glutarimide) [lenalidomide]
patients with dose reductions ([1]; continuous doses, 4 out of 15 patients): 27%
Anemia, Grade 3, number of patients ([1]; continuous dosing (n=15)): 1
Constipation, Grade 1, number of patients ([1]; continuous dosing (n=15)): 2
Constipation, Grade 2, number of patients ([1]; continuous dosing (n=15)): 1
Diarrhea, Grade 1, number of patients ([1]; continuous dosing (n=15)): 4
Dizziness, Grade 1, number of patients ([1]; continuous dosing (n=15)): 3
Dizziness, Grade 2, number of patients ([1]; continuous dosing (n=15)): 1
Fatigue, Grade 1, number of patients ([1]; continuous dosing (n=15)): 4
Fatigue, Grade 2, number of patients ([1]; continuous dosing (n=15)): 1
Flatulence, Grade 1, number of patients ([1]; continuous dosing (n=15)): 3
Hypotension, Grade 1, number of patients ([1]; continuous dosing (n=15)): 2
Hypotension, Grade 3, number of patients ([1]; continuous dosing (n=15)): 1
Nausea, Grade 1, number of patients ([1]; continuous dosing (n=15)): 4
Neuropathic Sensory, Grade 1, number of patients ([1]; continuous dosing (n=15)): 4
Neutropenia, Grade 1, number of patients ([1]; continuous dosing (n=15)): 1
Neutropenia, Grade 2, number of patients ([1]; continuous dosing (n=15)): 3
Neutropenia, Grade 3, number of patients ([1]; continuous dosing (n=15)): 2
Pleural effusion, Grade 1, number of patients ([1]; continuous dosing (n=15)): 2
Pruritus, Grade 1, number of patients ([1]; continuous dosing (n=15)): 5
Pruritus, Grade 2, number of patients ([1]; continuous dosing (n=15)): 1
Rash/desquamation, Grade 1, number of patients ([1]; continuous dosing (n=15)): 4
SGPT, Grade 2, number of patients ([1]; continuous dosing (n=15)): 2
Thrombosis, Grade 3, number of patients ([1]; continuous dosing (n=15)): 2
Anemia, Grade 1, number of patients ([1]; intermittent dose (n=35)): 1
Anemia, Grade 2, number of patients ([1]; intermittent dose (n=35)): 1
Anemia, Grade 3, number of patients ([1]; intermittent dose (n=35)): 1
Anorexia, Grade 1, number of patients ([1]; intermittent dose (n=35)): 3
Anorexia, Grade 2, number of patients ([1]; intermittent dose (n=35)): 1
Constipation, Grade 1, number of patients ([1]; intermittent dose (n=35)): 4
Constipation, Grade 2, number of patients ([1]; intermittent dose (n=35)): 5
Diarrhea, Grade 1, number of patients ([1]; intermittent dose (n=35)): 5
Diarrhea, Grade 3, number of patients ([1]; intermittent dose (n=35)): 1
Dizziness, Grade 1, number of patients ([1]; intermittent dose (n=35)): 8
Dysgeusia, Grade 1, number of patients ([1]; intermittent dose (n=35)): 3
Edema, Grade 1, number of patients ([1]; intermittent dose (n=35)): 4
Fatigue, Grade 1, number of patients ([1]; intermittent dose (n=35)): 14
Fever, Grade 1, number of patients ([1]; intermittent dose (n=35)): 4
Hemolysis, Grade 2, number of patients ([1]; intermittent dose (n=35)): 1
Hemolysis, Grade 4, number of patients ([1]; intermittent dose (n=35)): 1
Infection, Grade 2, number of patients ([1]; intermittent dose (n=35)): 1
Infection, Grade 3, number of patients ([1]; intermittent dose (n=35)): 2
Insomnia, Grade 1, number of patients ([1]; intermittent dose (n=35)): 5
Leukopenia, Grade 2, number of patients ([1]; intermittent dose (n=35)): 1
Leukopenia, Grade 3, number of patients ([1]; intermittent dose (n=35)): 1
Myalgia, Grade 1, number of patients ([1]; intermittent dose (n=35)): 5
Myalgia, Grade 2, number of patients ([1]; intermittent dose (n=35)): 1
Nausea, Grade 1, number of patients ([1]; intermittent dose (n=35)): 9
Nausea, Grade 2, number of patients ([1]; intermittent dose (n=35)): 1
Neutropenia, Grade 1, number of patients ([1]; intermittent dose (n=35)): 1
Neutropenia, Grade 2, number of patients ([1]; intermittent dose (n=35)): 2
Neutropenia, Grade 3, number of patients ([1]; intermittent dose (n=35)): 2
Neutropenia, Grade 4, number of patients ([1]; intermittent dose (n=35)): 3
Pleural effusion, Grade 1, number of patients ([1]; intermittent dose (n=35)): 2
Pleural effusion, Grade 3, number of patients ([1]; intermittent dose (n=35)): 1
Pruritus, Grade 1, number of patients ([1]; intermittent dose (n=35)): 4
Pruritus, Grade 2, number of patients ([1]; intermittent dose (n=35)): 1
Rash/desquamation, Grade 1, number of patients ([1]; intermittent dose (n=35)): 7
Rash/desquamation, Grade 2, number of patients ([1]; intermittent dose (n=35)): 3
Supraventricular arrythmia, Grade 4, number of patients ([1]; intermittent dose (n=35)): 1
Thrombocytopenia, Grade 1, number of patients ([1]; intermittent dose (n=35)): 3
Thrombocytopenia, Grade 3, number of patients ([1]; intermittent dose (n=35)): 2
patients with dose reductions ([1]; intermittent doses, 7 out of 30 patients): 23%
dose up to which lenalidomide was well tolerated ([1]; intermittent dosing schedule, 21 days on, 7 days off): up to 35 mg/day
interpatient variability on total lenalidomide clearance ([2]; before inclusion of CLCr in the model): 70.6%
BSV of Tlag, Population Mean (95% CI) ([2]; final PopPK model): 30.0 (2.2 – 47.9) CV%
BSV of V/F, Population Mean (95% CI) ([2]; final PopPK model): 33.0 (1.0 – 48.0) CV%
BSV of ka, Population Mean (95% CI) ([2]; final PopPK model): 146 (95 – 184) CV%
Residual error, Population Mean (95% CI) ([2]; final PopPK model): 34.0 (26.9 – 40.0) CV%
Tlag, Population Mean (95% CI) ([2]; final PopPK model): 0.37 (0.30 – 0.43) hr
V/F, Population Mean (95% CI) ([2]; final PopPK model): 57.8 (49.4 – 66.2) L
ka, Population Mean (95% CI) ([2]; final PopPK model): 4.60 (0.66 – 8.54) 1/hr
CL/F, Mild RI, Population Mean (95% CI) ([2]; final PopPK model, 50 ≤ CLCr ≤ 80 mL/min): 136 (97 – 175) ml/min
CL/F, Normal renal function, Population Mean (95% CI) ([2]; final PopPK model, CLCr > 80 mL/min): 243 (193 – 297) ml/min
BSV of Tlag, Bootstrap Median (95% CI) ([2]; non-parametric bootstrap): 29.1 (4.5 – 65.1) CV%
BSV of V/F, Bootstrap Median (95% CI) ([2]; non-parametric bootstrap): 31.5 (14.5 – 52.4) CV%
BSV of ka, Bootstrap Median (95% CI) ([2]; non-parametric bootstrap): 143 (92 – 197) CV%
Residual error, Bootstrap Median (95% CI) ([2]; non-parametric bootstrap): 33.8 (27.4 – 40.9) CV%
Tlag, Bootstrap Median (95% CI) ([2]; non-parametric bootstrap): 0.37 (0.25 – 0.43) hr
V/F, Bootstrap Median (95% CI) ([2]; non-parametric bootstrap): 57.8 (51.3 – 66.7) L
ka, Bootstrap Median (95% CI) ([2]; non-parametric bootstrap): 4.67 (2.52 – 9.19) 1/hr
CL/F, Mild RI, Bootstrap Median (95% CI) ([2]; non-parametric bootstrap, 50 ≤ CLCr ≤ 80 mL/min): 136 (103 – 178) ml/min
CL/F, Normal renal function, Bootstrap Median (95% CI) ([2]; non-parametric bootstrap, CLCr > 80 mL/min): 243 (202 – 297) ml/min
dose-normalized AUC ([2]; patients with normal renal function): 75 ng·h/ml per mg
dose-normalized AUC ([2]; renally impaired subjects (mild RI)): 167 ng·h/ml per mg
AUC [3, 6]: 302 (257, 346) ng·hr/ml
Cmax [3, 6]: 80 (66, 93) ng/ml
T1/2 [3, 6]: 2.7 (2.1, 3.3) hr
Tmax [3, 6]: 0.75 (0.5, 1) hr
AUC [3, 7]: 571 (256–1415) ng·hr/ml
Cmax [3, 7]: 107 (59–163) ng/ml
T1/2 [3, 7]: 3.1 (2.4–4.2) hr
Tmax [3, 7]: 1 (0.5– 4) hr
AUC [3, 8]: 1090 (712–1391) ng·hr/ml
Cmax [3, 8]: 195 (174–224) ng/ml
Tmax [3, 8]: 2 (1–4) hr
AUC [3, 9]: 1901 (239–4093) ng·hr/ml
Cmax [3, 9]: 343 (64–621) ng/ml
T1/2 [3, 9]: 3.1 (1.9–7.8) hr
Tmax [3, 9]: 1 (0.5–6.1) hr
AUC [3, 10]: 3820 (1081–11363) ng·hr/ml
Cmax [3, 10]: 451 (311–631) ng/ml
T1/2 [3, 10]: 5.3 (1.6–15.9) hr
Tmax [3, 10]: 1.5 (0.5–8.9) hr
AUC [3, 11]: 4040 (844–15445) ng·hr/ml
Cmax [3, 11]: 593 (69–1315) ng/ml
T1/2 [3, 11]: 4.0 (3.2–14.2) hr
Tmax [3, 11]: 1.5 (0.5–6) hr
Urine excretion, %dose ([3]; 30 mg single oral dose, n=3): 47.0 (36.3–62.0) %dose
AUC [3, 12]: 5309 (3172–7062) ng·hr/ml
Cmax [3, 12]: 782 (594–969) ng/ml
T1/2 [3, 12]: 6.7 (3.7–14.5) hr
Tmax [3, 12]: 1 (0.5–4) hr
Urine excretion, %dose ([3]; 35 mg single oral dose, n=4): 54.6 (48.3–63.1) %dose
AUC [3, 13]: 3926 (3281–4656) ng·hr/ml
Cmax [3, 13]: 842 (648–1002) ng/ml
T1/2 [3, 13]: 4.1 (1.8–6.2) hr
Tmax [3, 13]: 1 (0.75–2) hr
Urine excretion, %dose ([3]; 40 mg single oral dose, n=2): 44.9 (43.8, 46.0) %dose
CL/F_renal as share of the total clearance ([3]; 9 patients): about 50%
amount of unchanged lenalidomide excreted into urine for 24 hours ([3]; 30-40 mg dose groups): 45–55 % of dose
mean half-life (T1/2) ([3]; across all doses 5-40 mg, oral): 3.9 h
time of peak plasma concentration ([3]; after single oral administration): around 1 hour
median time on-study of patients with stable disease ([4]; 12 patients, range 4 – 11): 5 months
complete or partial response ([4]; 44 evaluable patients): No complete or partial response was noted
patients with stable disease who had prostate cancer ([4]; of 12 patients with SD): 9
unchanged lenalidomide excreted into urine, fraction of dose ([5]; healthy volunteers): two thirds
increase of lenalidomide exposure in mild RI over normal function ([5]; patients with multiple myeloma): 56%
